Test results published in PubChem BioAssay AID822 (SRMLSC, 2007).
Active and inactive are the calls of the source.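 The calls were made as follows: active = half-maximal effective dose for blocking growth of human endothelial cells at most 100 µM; inactive = the rest.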

system: HUVEC proliferation, viability ATP luminescence; assay: growth suppression of umbilical vein endothelial cells – cell-based, HUVEC, ATP luminescence, dose response (AID 822);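 also: cells exposed to compound for 72 h before the ATP read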
In short: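 Material – HUVEC · Amount – 1250 HUVEC cells seeded per well · Medium – EBM plus 2% FBS · Dosing – dose series 0.039 to 20 µM, DMSO 0.2% · Times – 72 h exposure, 37 °C · Detection – ATP luminescence · Read-out basis – % viability and fitted EC50 · Format – collagen-coated plates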

Row | Structure (SMILES) | EC50
1 | COC(=O)/C(=C\Nc1ccc(Cl)cc1Cl)NC(=O)c1ccc(Cl)cc1Cl | 7.64 µM
2 | Cc1ccsc1/C=C/C1=Cc2c(sc(NC(=O)CSc3n[nH]c(N)n3)c2C#N)C(C)(C)C1 | 17.7 µM
3 | Cc1nn(-c2ccc(Cl)cc2)c2sc(C(=O)N3CCN(c4ccccn4)CC3)cc12 | 19 µM
4 | N#Cc1nc(-c2ccc(OCc3ccccc3Cl)cc2)oc1NCCCn1ccnc1 | 2.55 µM
5 | COC(=O)c1sccc1NC(=O)c1ccc2c(c1)OCO2 | 20.4 µM
6 | CS(=O)(=O)c1nc(-c2cccs2)cc(C(F)(F)F)n1 | 6.11 µM
7 | Nc1nc(NC(=O)c2cccc(S(=O)(=O)N3CCCCCC3)c2)nc(-c2ccccc2)n1 | 12.8 µM
8 | COc1ccc(-n2nc(C(=O)NCc3ccco3)c3c4ccccc4n(C)c3c2=O)cc1Cl | 19.7 µM
9 | COc1cc2nc(NCCCN3CCN(C)CC3)n3nc(-c4ccccc4)nc3c2cc1OC | 10.5 µM
10 | COc1ccc(NC(=O)c2oc3ccccc3c2NC(=O)COc2ccccc2OC)c(OC)c1 | 2.8 µM
11 | Cc1ccc2c(c1)c1c(n2CC(O)Cn2c(C)nc3ccccc32)CCCC1 (configuration not stated) | 10.6 µM
12 | CC1(c2ccccc2)CC(C)(C)N2C(=O)C3(C(C#N)=C(N)Oc4cc(O)ccc43)c3cccc1c32 (configuration not stated) | 6.69 µM
13 | C/C(CC1CC2=C(CC1(C)C)C(C)(C)CCC2)=N\NC(N)=S (configuration not stated) | 4.89 µM
14 | Cc1cc(C)c2oc(-c3cccc(NC(=O)c4ccc(F)cc4)c3)nc2c1 | 19.3 µM
15 | Cc1cccc(-c2nc(CN3CCCC(C(=O)NC4CCC(C)CC4)C3)c(C)o2)c1 (configuration not stated) | 11.6 µM
16 | COC(=O)C1=C(O)/C(=C\c2ccc(CNC(=O)C(=O)Nc3ccc(C)c(C)c3)o2)N=C1C | 13.3 µM
17 | CCn1cc(C(=O)NCCc2ccccc2)c(=O)c2cc(F)c(N3CCN(C)CC3)cc21 | 16.8 µM
18 | Cc1ccccc1C(=O)c1cccn1CC(=O)NCCN1CCN(c2cccc(C)c2C)CC1 | 8.36 µM
19 | CC(Nc1nc(N2CCCC2)nc2ccccc12)c1ccccc1 (configuration not stated) | 5.19 µM
20 | CN(C)c1ccc(-c2nn3c(-c4ccc(Cl)cc4Cl)nnc3s2)cc1 | 14.8 µM
21 | Cc1ccc(S(=O)(=O)N2CCCN(S(=O)(=O)c3ccc(C(F)(F)F)cc3)CC2)cc1 | 7.11 µM
22 | O=C(Nc1nnc(-c2ccc3c(c2)OCCO3)o1)c1ccc(Cc2ccccc2)cc1 | 4.76 µM
23 | CC1=C(C(=O)OC2CCCCCCC2)C(c2cc3c(cc2Br)OCO3)CC(=O)N1 (configuration not stated) | 6.99 µM
24 | CCOC(=O)c1sc2nc(C(C)C)c3c(c2c1N)CC(C)(C)OC3 | 20.8 µM
25 | Cc1ccc2[nH]c(=O)c(C3C(C#N)=C(N)Oc4c3ccc3cccnc43)cc2c1 (configuration not stated) | 9.52 µM
26 | CCOC(=O)c1sc(NC(=O)CSc2nnnn2-c2ccc(C)cc2C)nc1C | 13.7 µM

Row | Structure (SMILES) | EC50
27 | Cc1nc2sccn2c(=O)c1CCN1CCC(=C(c2ccc(F)cc2)c2ccc(F)cc2)CC1 | 8.98 µM
28 | CCc1[nH]nc2c1C(c1ccc(Br)s1)C(C#N)=C(N)O2 (configuration not stated) | 14 µM
29 | Cn1c(=O)n(C)c2cc(C(=O)Nc3ccc4c(c3)OCO4)ccc21 | 11.6 µM
30 | c1cc2c3c(cccc3c1)NC1(CCCCCC1)N2 | > 10 µM (inactive)
31 | Cn1c(=O)c2c(nc(Oc3ccc4c(c3)OCO4)n2Cc2ccc(Cl)cc2)n(C)c1=O | 5.33 µM
32 | CCN1CCN(c2cc(C)c3cc(NC(=O)c4ccc(OC)c(OC)c4)ccc3n2)CC1 | 13.6 µM
33 | Cc1ccccc1NS(=O)(=O)c1ccc(N2CCCC2=O)cc1 | 19.6 µM
34 | CC1CCN(S(=O)(=O)c2ccc(NC(=O)Cn3nnc(-c4ccccc4F)n3)cc2)CC1 | 6.62 µM
35 | C=CCN1C(=Nc2cccnc2)SCC1(O)c1ccc(C)cc1 (configuration not stated) | 11.2 µM
36 | CCOc1cc2nc(-c3ccc(OC)c(OC)c3)nc(N3CCOCC3)c2cc1OC | 5.27 µM
37 | Cc1cc2nc(C3CCN(CC4COc5ccccc5O4)CC3)[nH]c2cc1C (configuration not stated) | 19.8 µM
38 | O=S(=O)(CCN(CCS(=O)(=O)C(F)(F)F)CC1CCCO1)C(F)(F)F (configuration not stated) | 12.5 µM
39 | CCOc1cc(/C=N\NC(=O)Cn2nc([N+](=O)[O-])cc2C)ccc1OCc1cccc2ccccc12 | 20.7 µM
40 | c1ccc(-c2nc(N3CCCCCC3)c3ccccc3n2)nc1 | 1.55 µM
41 | COc1ccccc1C1CC(c2c(-c3ccccc3)c3cc(Cl)ccc3[nH]c2=O)=NN1S(C)(=O)=O (configuration not stated) | 8.65 µM
42 | CCCCCCn1c(O)c(C=NC2CCCCC2N)c(=O)[nH]c1=O (configuration not stated) | 9.15 µM
43 | C=C(C)COc1ccc(-c2n[nH]c(C)c2Oc2ccccc2OC)c(O)c1 | 10.9 µM
44 | CCOC(=O)C1=C(Cc2ccc(F)cc2)C(=O)c2ccccc2C1=O | 13.6 µM
45 | Cn1c2ccccc2c(=O)c2c(=O)n(C3CCCCC3)c(-c3cccs3)nc21 | 8.3 µM
46 | CCC(C)[C@@H](NC(=O)OC(C)(C)C)c1nnc(S(=O)(=O)Cc2cccc(C)c2)o1 (some centres not stated) | 19.3 µM
47 | Cc1ccccc1-n1ncc2c([N+](=O)[O-])cc([N+](=O)[O-])cc21 | 9.29 µM
48 | CC1=CC(C)(C)N2C(=O)C3(C(C#N)=C(N)Oc4cc(O)ccc43)c3c(C)c(C)cc1c32 (configuration not stated) | 6.14 µM
49 | COC(=O)c1ccc2c(=O)n(Cc3ccco3)c(SCC(=O)Nc3ccccc3Cl)nc2c1 | 4.94 µM
50 | CCCc1ccc(Oc2c(-c3ccc(O)c(C)c3O)n[nH]c2C)cc1 | 9.55 µM
51 | C=CCOC(=O)C1=C(C)NC(SCC(=O)Nc2ccc(C)c(Cl)c2)=C(C#N)C1c1ccco1 (configuration not stated) | 20.1 µM
52 | CCOC(=O)N1CCC(c2cc(=O)n3[nH]c(C)c(-c4ccc(F)cc4)c3n2)CC1 | 6.46 µM

Row | Structure (SMILES) | EC50
53 | CC(=O)Nc1ccc(S(=O)(=O)N2CCN(c3nc(NC4CCCC4)c4ccccc4n3)CC2)cc1 | 4.96 µM
54 | COC(=O)COc1ccc(S(=O)(=O)NCCC2=CCCCC2)cc1Cl | 9.76 µM
55 | CC1CCC(C(=O)c2c(O)c3ccccc3oc2=O)CC1 (configuration not stated) | 7.71 µM
56 | CCCSc1nc2c(cnn2-c2ccc(C)cc2)c(=O)[nH]1 | 5.19 µM
57 | CCn1c2c(c3cc(Br)ccc31)CCC/C2=N\O | 15.2 µM
58 | O=C(N/N=C/c1ccco1)c1cc(-c2ccc3ccccc3c2)n[nH]1 | 9.25 µM
59 | Cc1ccc2c(c1)c1c(n2CC(O)Cn2c(C)nc3ccccc32)/C(=N\O)CCC1 (configuration not stated) | 8.98 µM
60 | Cc1ccc(C)c(N2CCN(CCCNC(=O)Cn3cc4c(n3)CCCCC4)CC2)c1 | 10.9 µM
61 | N=c1n(CCN2CCCCC2)c2ccccc2n1CC(O)c1cccc(Br)c1 (configuration not stated) | 9.51 µM
62 | COc1ccc(-c2nnc(Nc3nc4c(OC)cccc4s3)o2)cc1 | 4.41 µM
63 | Cc1cccc(-c2nnc(NC(=O)c3ccc(Cl)cc3)o2)c1 | 2.78 µM
64 | CN1CCN(c2ccccc2NC(=O)c2ccc(OCc3ccccc3)cc2)CC1 | 10.8 µM
65 | COc1cc(N=c2ssnc2Cl)c(OC)cc1Cl | 20.9 µM
66 | CCCc1nc(SCC(=O)N2CCC(Cc3ccccc3)CC2)c2c(=O)n(C)c(=O)n(C)c2n1 | 10.5 µM
67 | COC(=O)c1ccc2c(=O)n(Cc3ccco3)c(SCC(=O)Nc3ccc(C)c(Cl)c3)nc2c1 | 9.21 µM
68 | CCOC(=O)COc1ccc(S(=O)(=O)NCCC2=CCCCC2)cc1 | 11.9 µM
69 | Cn1cc(SCC(=O)Nc2nc3ccccc3s2)c2ccccc21 | 6.29 µM
70 | CCCOC(=O)c1ccc(Oc2cn[nH]c2-c2ccc(OCC)cc2O)cc1 | 9.51 µM
71 | COc1ccc(Cl)cc1N1CCN(CCNC(=O)Nc2ccccc2C)CC1 | 5.83 µM
72 | CCc1nc(SCC(=O)Nc2ccc3c(c2)OCCO3)c2oc3ccccc3c2n1 | 9.5 µM
73 | Oc1ccc(Cl)cc1-c1cc(-c2ccco2)[nH]n1 | 13.7 µM
74 | CCC(CC)COC(=O)C(C#N)c1nc2ccccc2nc1N1CCN(CC)CC1 (configuration not stated) | 10.2 µM
75 | Fc1ccc2c(Cl)c(-c3nnc(-c4cccs4)o3)sc2c1 | 8.06 µM
76 | Cc1occc1-c1nnc(SCC(=O)NCc2cccs2)n1-c1ccc(F)cc1 | 15.2 µM
77 | COC(=O)c1c(C)n(-c2ccc(C)cc2)c2ccc(O)cc12 | 18.6 µM
